Results: ChEMBL document CHEMBL4706563, “Triphenylethylene analogues: Design, synthesis and evaluation of antitumor activity and topoisomerase inhibitors” (Eur J Med Chem, 2020)
Activity calls are given as the source filed them. The rule behind the calls is not given here.

Tests used:
Assay type in all cases: functional
SR = experiment: Antiproliferative activity against human SR cells assessed as growth inhibition at 10 uM relative to control; conditions: read-out: GI
Outline: (§1)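 NCI 60 human tumour cell line panel screen. Compounds tested at a single dose and growth inhibition (%) determined for each line.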

CCRF-CEM = experiment: Antiproliferative activity against human CCRF-CEM cells assessed as growth inhibition at 10 uM relative to control; conditions: read-out: GI
Outline: (§2)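 Single-dose screen run by the US National Cancer Institute across its 60-human tumour cell line panel. Each compound was tested at one concentration. Percent growth inhibition was recorded for each cell line.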

HL-60(TB) = experiment: Antiproliferative activity against human HL-60(TB) cells assessed as growth inhibition at 10 uM relative to control; conditions: read-out: GI
K562 = experiment: Antiproliferative activity against human K562 cells assessed as growth inhibition at 10 uM relative to control; conditions: read-out: GI; outline: as §2
MOLT-4 = experiment: Antiproliferative activity against human MOLT-4 cells assessed as growth inhibition at 10 uM relative to control; conditions: read-out: GI; outline: as §2
RPMI-8226 = experiment: Antiproliferative activity against human RPMI-8226 cells assessed as growth inhibition at 10 uM relative to control; conditions: read-out: GI; outline: as §2
A549 = experiment: Antiproliferative activity against human A549 cells assessed as growth inhibition at 10 uM relative to control; conditions: read-out: GI; outline: as §2
EKVX = experiment: Antiproliferative activity against human EKVX cells assessed as growth inhibition at 10 uM relative to control; conditions: read-out: GI; outline: as §2
HOP-62 = experiment: Antiproliferative activity against human HOP-62 cells assessed as growth inhibition at 10 uM relative to control; conditions: read-out: GI; outline: as §2
HOP-92 = experiment: Antiproliferative activity against human HOP-92 cells assessed as growth inhibition at 10 uM relative to control; conditions: read-out: GI; outline: as §2
NCI-H226 = experiment: Antiproliferative activity against human NCI-H226 cells assessed as growth inhibition at 10 uM relative to control; conditions: read-out: GI; outline: as §2
NCI-H23 = experiment: Antiproliferative activity against human NCI-H23 cells assessed as growth inhibition at 10 uM relative to control; outline: as §2
NCI-H322M = experiment: Antiproliferative activity against human NCI-H322M cells assessed as growth inhibition at 10 uM relative to control; conditions: read-out: GI; outline: as §2
NCI-H460 = experiment: Antiproliferative activity against human NCI-H460 cells assessed as growth inhibition at 10 uM relative to control; conditions: read-out: GI; outline: as §2
NCI-H522 = experiment: Antiproliferative activity against human NCI-H522 cells assessed as growth inhibition at 10 uM relative to control; conditions: read-out: GI; outline: as §2
COLO 205 = experiment: Antiproliferative activity against human COLO 205 cells assessed as growth inhibition at 10 uM relative to control; conditions: read-out: GI; outline: as §2
HCC 2998 = experiment: Antiproliferative activity against human HCC 2998 cells assessed as growth inhibition at 10 uM relative to control; outline: as §2
HCT-116 = experiment: Antiproliferative activity against human HCT-116 cells assessed as growth inhibition at 10 uM relative to control; conditions: read-out: GI; outline: as §2
HCT-15 = experiment: Antiproliferative activity against human HCT-15 cells assessed as growth inhibition at 10 uM relative to control; conditions: read-out: GI; outline: as §2
HT-29 = experiment: Antiproliferative activity against human HT29 cells assessed as growth inhibition at 10 uM relative to control; conditions: read-out: GI; outline: as §2
KM12 = experiment: Antiproliferative activity against human KM12 cells assessed as growth inhibition at 10 uM relative to control; conditions: read-out: GI; outline: as §2
SW-620 = experiment: Antiproliferative activity against human SW-620 cells assessed as growth inhibition at 10 uM relative to control; conditions: read-out: GI; outline: as §1
SF-295 = experiment: Antiproliferative activity against human SF-295 cells assessed as growth inhibition at 10 uM relative to control; outline: as §2
SF-539 = experiment: Antiproliferative activity against human SF-539 cells assessed as growth inhibition at 10 uM relative to control; conditions: read-out: GI; outline: as §2
SNB-19 = experiment: Antiproliferative activity against human SNB-19 cells assessed as growth inhibition at 10 uM relative to control; outline: as §1
SNB-75 = experiment: Antiproliferative activity against human SNB-75 cells assessed as growth inhibition at 10 uM relative to control; conditions: read-out: GI; outline: as §1
U-251 = experiment: Antiproliferative activity against human U251 cells assessed as growth inhibition at 10 uM relative to control; conditions: read-out: GI; outline: as §1
LOX IMVI = experiment: Antiproliferative activity against human LOX IMVI cells assessed as growth inhibition at 10 uM relative to control; conditions: read-out: GI; outline: as §2
Malme-3M = experiment: Antiproliferative activity against human Malme-3M cells assessed as growth inhibition at 10 uM relative to control; conditions: read-out: GI; outline: as §2
M14 = experiment: Antiproliferative activity against human M14 cells assessed as growth inhibition at 10 uM relative to control; conditions: read-out: GI; outline: as §2
MDA-MB-435 = experiment: Antiproliferative activity against human MDA-MB-435 cells assessed as growth inhibition at 10 uM relative to control; conditions: read-out: GI; outline: as §2
SK-MEL-2 = experiment: Antiproliferative activity against human SK-MEL-2 cells assessed as growth inhibition at 10 uM relative to control; conditions: read-out: GI; outline: as §2
SK-MEL-28 = experiment: Antiproliferative activity against human SK-MEL-28 cells assessed as growth inhibition at 10 uM relative to control; conditions: read-out: GI; outline: as §1
SK-MEL-5 = experiment: Antiproliferative activity against human SK-MEL-5 cells assessed as growth inhibition at 10 uM relative to control; conditions: read-out: GI; outline: as §1
UACC-257 = experiment: Antiproliferative activity against human UACC-257 cells assessed as growth inhibition at 10 uM relative to control; conditions: read-out: GI; outline: as §1
UACC-62 = experiment: Antiproliferative activity against human UACC-62 cells assessed as growth inhibition at 10 uM relative to control; conditions: read-out: GI; outline: as §1
IGROV-1 = experiment: Antiproliferative activity against human IGROV-1 cells assessed as growth inhibition at 10 uM relative to control; conditions: read-out: GI; outline: as §2
OVCAR-3 = experiment: Antiproliferative activity against human OVCAR-3 cells assessed as growth inhibition at 10 uM relative to control; conditions: read-out: GI; outline: as §2
OVCAR-4 = experiment: Antiproliferative activity against human OVCAR-4 cells assessed as growth inhibition at 10 uM relative to control; conditions: read-out: GI; outline: as §2
NCI/ADR-RES = experiment: Antiproliferative activity against human NCI/ADR-RES cells assessed as growth inhibition at 10 uM relative to control; conditions: read-out: GI; outline: as §2
SK-OV-3 = experiment: Antiproliferative activity against human SK-OV-3 cells assessed as growth inhibition at 10 uM relative to control; conditions: read-out: GI; outline: as §1
786-0 = experiment: Antiproliferative activity against human 786-0 cells assessed as growth inhibition at 10 uM relative to control; conditions: read-out: GI; outline: as §2
A498 = experiment: Antiproliferative activity against human A498 cells assessed as growth inhibition at 10 uM relative to control; conditions: read-out: GI; outline: as §2
ACHN = experiment: Antiproliferative activity against human ACHN cells assessed as growth inhibition at 10 uM relative to control; conditions: read-out: GI; outline: as §2
CAKI-1 = experiment: Antiproliferative activity against human CAKI-1 cells assessed as growth inhibition at 10 uM relative to control; conditions: read-out: GI; outline: as §2
SN12C = experiment: Antiproliferative activity against human SN12C cells assessed as growth inhibition at 10 uM relative to control; conditions: read-out: GI; outline: as §1
TK-10 = experiment: Antiproliferative activity against human TK-10 cells assessed as growth inhibition at 10 uM relative to control; conditions: read-out: GI; outline: as §1
UO-31 = experiment: Antiproliferative activity against human UO-31 cells assessed as growth inhibition at 10 uM relative to control; conditions: read-out: GI; outline: as §1
PC-3 = experiment: Antiproliferative activity against human PC-3 cells assessed as growth inhibition at 10 uM relative to control; conditions: read-out: GI; outline: as §2
DU-145 = experiment: Antiproliferative activity against human DU-145 cells assessed as growth inhibition at 10 uM relative to control; conditions: read-out: GI; outline: as §2
MCF7 = experiment: Antiproliferative activity against human MCF7 cells assessed as growth inhibition at 10 uM relative to control; conditions: read-out: GI; outline: as §2
MDA-MB-231 = experiment: Antiproliferative activity against human MDA-MB-231 cells assessed as growth inhibition at 10 uM relative to control; outline: as §2
Hs-578T = experiment: Antiproliferative activity against human Hs-578T cells assessed as growth inhibition at 10 uM relative to control; conditions: read-out: GI; outline: as §2
BT-549 = experiment: Antiproliferative activity against human BT-549 cells assessed as growth inhibition at 10 uM relative to control; conditions: read-out: GI; outline: as §2
T47D = experiment: Antiproliferative activity against human T47D cells assessed as growth inhibition at 10 uM relative to control; conditions: read-out: GI; outline: as §1
MDA-MB-468 = experiment: Antiproliferative activity against human MDA-MB-468 cells assessed as growth inhibition at 10 uM relative to control; conditions: read-out: GI; outline: as §2
OVCAR-8 = experiment: Antiproliferative activity against human OVCAR-8 cells assessed as growth inhibition at 10 uM relative to control; conditions: read-out: GI; outline: as §2

C/C(=C(/c1ccccc1)c1ccc(OCC(O)CN2CCOCC2)cc1)c1ccccc1 (configuration not stated)
inhibition of growth at 10 µM (SR): 52.8%
inhibition of growth at 10 µM (CCRF-CEM): 19.6%
inhibition of growth at 10 µM (HL-60(TB)): 39.3%
inhibition of growth at 10 µM (K562): 80.3%
inhibition of growth at 10 µM (MOLT-4): 38.5%
inhibition of growth at 10 µM (RPMI-8226): 25%
inhibition of growth at 10 µM (A549): 12.8%
inhibition of growth at 10 µM (EKVX): 3.36%
inhibition of growth at 10 µM (HOP-62): 9.9%
inhibition of growth at 10 µM (HOP-92): 19.8%
inhibition of growth at 10 µM (NCI-H226): 3.44%
growth inhibition (GI) (NCI-H23): inactive
inhibition of growth at 10 µM (NCI-H322M): 4.48%
inhibition of growth at 10 µM (NCI-H460): 7.41%
inhibition of growth at 10 µM (NCI-H522): 26.7%
inhibition of growth at 10 µM (COLO 205): 30.6%
growth inhibition (GI) (HCC 2998): inactive
inhibition of growth at 10 µM (HCT-116): 53.6%
inhibition of growth at 10 µM (HCT-15): 46.2%
inhibition of growth at 10 µM (HT-29): 86.9%
inhibition of growth at 10 µM (KM12): 36.4%
inhibition of growth at 10 µM (SW-620): 11.4%
growth inhibition (GI) (SF-295): inactive
inhibition of growth at 10 µM (SF-539): 25.8%
growth inhibition (GI) (SNB-19): inactive
inhibition of growth at 10 µM (SNB-75): 8.61%
inhibition of growth at 10 µM (U-251): 19.9%
inhibition of growth at 10 µM (LOX IMVI): 12.2%
inhibition of growth at 10 µM (Malme-3M): 24.8%
inhibition of growth at 10 µM (M14): -45.1%
inhibition of growth at 10 µM (MDA-MB-435): 9.29%
inhibition of growth at 10 µM (SK-MEL-2): 1.12%
inhibition of growth at 10 µM (SK-MEL-28): 10%
inhibition of growth at 10 µM (SK-MEL-5): 12.9%
inhibition of growth at 10 µM (UACC-257): 6.64%
inhibition of growth at 10 µM (UACC-62): 3%
inhibition of growth at 10 µM (IGROV-1): 3.82%
inhibition of growth at 10 µM (OVCAR-3): 9.6%
inhibition of growth at 10 µM (OVCAR-4): 10.7%
inhibition of growth at 10 µM (NCI/ADR-RES): 6.78%
inhibition of growth at 10 µM (SK-OV-3): 8.68%
inhibition of growth at 10 µM (786-0): 32.9%
inhibition of growth at 10 µM (A498): 8.44%
inhibition of growth at 10 µM (ACHN): 1.16%
inhibition of growth at 10 µM (CAKI-1): 19.9%
inhibition of growth at 10 µM (SN12C): 11.6%
inhibition of growth at 10 µM (TK-10): 5.68%
inhibition of growth at 10 µM (UO-31): 26.3%
inhibition of growth at 10 µM (PC-3): 28.2%
inhibition of growth at 10 µM (DU-145): 1.88%
inhibition of growth at 10 µM (MCF7): 15.8%
growth inhibition (GI) (MDA-MB-231): inactive
inhibition of growth at 10 µM (Hs-578T): 9.19%
inhibition of growth at 10 µM (BT-549): 6.69%
inhibition of growth at 10 µM (T47D): 39.7%
inhibition of growth at 10 µM (MDA-MB-468): 14.9%
inhibition of growth at 10 µM (OVCAR-8): 11.5%
